Experimental data reported in ChEMBL document CHEMBL4028901, “Novel Antitubercular 6-Dialkylaminopyrimidine Carboxamides from Phenotypic Whole-Cell High Throughput Screening of a SoftFocus Library: Structure-Activity Relationship and Target Identification Studies” (J Med Chem, 2017).
In brackets after ≈: the same amount, converted by molar mass. Activity calls are given as the source filed them. The rule behind the calls is not given here.

Tests used:
[1] = test system: Mycobacterium tuberculosis variant bovis BCG; test: Binding affinity to Mycobacterium bovis BCG Rv3169 using sepharose beads derivatized with 6-((3-aminopropyl)(benzyl)amino)-N-(4-(4-methylpiperazin-1-yl)phenyl)pyrimidine-4-carboxamide by LC-MS/MS based chemoproteomics assay
How it was run: (§1)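 BCG lysate (0.25 mg) pre-incubated with compound or DMSO, then bound to probe-derivatized sepharose beads (0.04 mM) for 1 h at 4 °C. Six compound concentrations used, top 30 μM with 1:4 steps. Includes vehicle duplicates and rebinding duplicates to measure depletion. Bound proteins eluted and quantified by TMT LC-MS/MS. Apparent Kd corrected for depletion by the beads.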

[2] = test system: Mycobacterium tuberculosis variant bovis BCG; test: Binding affinity to Mycobacterium bovis BCG Rv3768 using sepharose beads derivatized with 6-((3-aminopropyl)(benzyl)amino)-N-(4-(4-methylpiperazin-1-yl)phenyl)pyrimidine-4-carboxamide by LC-MS/MS based chemoproteomics assay; how it was run: as §1
[3] = Binding affinity to Mycobacterium bovis BCG Rv3768; parameters: species or system Mycobacterium tuberculosis variant bovis BCG; conditions: read-out: Kd(app)
[4] = Binding affinity to Mycobacterium bovis BCG Rv3169; parameters: species or system Mycobacterium tuberculosis variant bovis BCG; conditions: read-out: Kd(app)
[5] = test system: Mycobacterium tuberculosis; test: Antibacterial activity against GFP-fused Mycobacterium tuberculosis H37RvMA expressing QcrB mutant grown in 7H9/GLU/ADC medium measured on day 7 and day 14 post inoculation by fluorescence plate reader assay; type: functional
How it was run: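 Mtb::gfp strains (H37RvMa::pMSP12GFP background), two-fold dilutions 20–0.039 µM in 7H9 with Tween-80, glycerol and ADC, or in GAST-Fe pH 6.6, at 5% final DMSO. Cultures grown to OD600 ~0.6 and diluted 1:500 (7H9) or 1:100 (GAST/Fe). […] Data normalised to rifampicin and DMSO controls; MIC90 taken from dose-response curves.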

Row | Structure (SMILES) | Activity [1] | Activity [2] | Kd [3] | Kd [4] | MIC99 [5]
1 | O=C(Nc1ccccc1)c1ccc(=O)n(Cc2ccc(F)cc2)c1 | inactive | inactive | – | – | –
2 | CN1CCN(c2ccc(NC(=O)c3cc(N(C)Cc4ccc(C(F)(F)F)cc4)ncn3)cc2)CC1 | Active | Active | 2100 to 3800 nM | 610 to 690 nM | –
3 | COc1ccc(NC(=O)c2cc(N(C)Cc3ccccc3)ncn2)cc1 | – | – | – | – | 20 µM (≈ 6.97 µg/mL)
